This is an account of results in ChEMBL document CHEMBL4513216, “Probing the Open Global Health Chemical Diversity Library for Multistage-Active Starting Points for Next-Generation Antimalarials” (ACS Infect Dis, 2020).

This data set is described as follows: Toxicity liver stage against HepG2, at 10uM. Type of data set: cell-based. Details: test concentration 10 uM, cell line HepG2-A16-CD81EGFP. The note with it: human, HepG2-A16-CD81EGFP cells; read-out: INHIBITION
In outline:
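Uninfected HepG2-A16-CD81EGFP cells, 3 × 10^3 per well, 1536-well, plated on prespotted compound at 10 μM final, parasite-free screening media added to match infected plates; puromycin 10 μM positive, DMSO 0.5% negative; run in parallel with 48 h PbLuc assay at 37 °C, 5% CO2; viability by CellTiter-Glo luminescence, normalized to controls.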
`Cn1nnn(-c2ccc(NS(=O)(=O)c3ccc(Br)cc3)cc2)c1=O`: the cytotoxicity at 10 µM is -2.77%.

Turning to `O=C(NCCn1cnc(C2CCCC2)cc1=O)NCc1cccs1`, the cytotoxicity at 10 µM was -7.05%.

With `CNC(=O)CN1C(=O)CCC12CCCN(Cc1ccccn1)C2` (stereo not drawn), the cytotoxicity at 10 µM is 4.5%.

Regarding `O=C1N(Cc2cccc(F)c2)CCC12CCCNC2` (stereo not drawn), the cytotoxicity at 10 µM is -5.19%.

Regarding `CCN1C(=O)CCCC12CCCN(C(=O)c1sccc1C)C2` (stereo not drawn), the cytotoxicity at 10 µM is 3.73%.

Turning to `CCN1C(=O)CCCC12CCCN(C(=O)c1cc(C)oc1C)C2` (stereo not drawn), the cytotoxicity at 10 µM is 4.09%.

Regarding `Cc1ccc(CN2CC3(CCN(C(=O)Cc4ccc(Cl)cc4)C3)C2)o1`, the cytotoxicity at 10 µM came to 6.11%.

As for `CCNC(=O)c1ccc2c(c1)nc1n2CCN(C(C)C)C1`, the cytotoxicity at 10 µM came out at 9.35%.

Regarding `COC(=O)c1ccccc1NC(=O)c1nc2ccccc2n(C)c1=O`, the cytotoxicity at 10 µM is -9.99%.

As for `CC(Oc1ccc2c(c1)OCO2)C(=O)Nc1ccon1` (stereo not drawn), the cytotoxicity at 10 µM came to 1.09%.

As to `O=C(NC1CC1)c1cc(Sc2ncccn2)ccn1`, the cytotoxicity at 10 µM worked out at 0.493%.

In the case of `O=C(O)c1ccccc1-c1cnc(CNC(=O)C2CCOCC2)nc1`, the cytotoxicity at 10 µM was -3.99%.

As for `CC(c1nc(C2CC2)no1)N1CCC(NS(=O)(=O)c2cccs2)CC1` (stereo not drawn), the cytotoxicity at 10 µM is 6.4%.

`COC(=O)c1ccc(F)c(S(=O)(=O)Nc2ccc(C(N)=O)cc2)c1`: the cytotoxicity at 10 µM was found to be 3.63%.

In the case of `Cc1cc(CSc2ccccn2)on1`, the cytotoxicity at 10 µM was determined as 8.4%.

For the compound `Cc1ccn(-c2ccc(N3CCN(Cc4ccccn4)CC3)nn2)n1`, the cytotoxicity at 10 µM was determined as 5.6%.

For `O=C(CN1CCS(=O)(=O)CC1)NC1CCCc2ccccc21` (stereo not drawn), the cytotoxicity at 10 µM is -0.82%.

Take `Cc1nc(CN2CCN(C(=O)c3scnc3C)CC2)cs1`: the cytotoxicity at 10 µM was found to be 0.524%.

As to `CNS(=O)(=O)CC(=O)N1CC2(CCCC2)c2c(F)cccc21`, the cytotoxicity at 10 µM is -1.21%.

As for `O=C1NCC2(CCCN(C(=O)Nc3ccc4occc4c3)CC2)O1` (stereo not drawn), the cytotoxicity at 10 µM worked out at 2.09%.

For the compound `CCc1nc(C)c([C@H]2CN(C)C[C@@H]2C(=O)Nc2cccc3cn[nH]c23)[nH]1`, the cytotoxicity at 10 µM was -3.44%.

Turning to `Cc1cc(C)c(C#N)c(N2CCC3(CCCN(CCO)C3=O)C2)n1` (stereo not drawn), the cytotoxicity at 10 µM came out at 0.854%.

With `Cc1cc2nc(C(C)C)cc(N3CCC(Oc4ncccn4)CC3)n2n1`, the cytotoxicity at 10 µM came to 13.9%.

As for `O=C(NC1CCCNC1)c1cc(COc2cccc(C(F)(F)F)c2)[nH]n1` (stereo not drawn), the cytotoxicity at 10 µM was -1.31%.

For the compound `Cc1[nH]c2c(C)ccc(C)c2c1CC(=O)NCCNc1cccnc1`, the cytotoxicity at 10 µM amounted to 0.393%.

`COCCN(Cc1cccs1)c1nc(CCN)nc2ccccc12`: the cytotoxicity at 10 µM came to 4.49%.

`COc1cccc(CC(=O)N2CCC(NCc3c[nH]nc3C)CC2)c1`: the cytotoxicity at 10 µM was -8.98%.

For `O=C1CCC2(CCC(NC3CCOC3)CC2)N1Cc1ccccc1` (stereo not drawn), the cytotoxicity at 10 µM was -5.54%.

Take `Cn1cc(C(=O)N[C@@H]2CN(Cc3ccc(F)cc3)[C@@H]3CCCO[C@@H]32)cn1`: the cytotoxicity at 10 µM was -1.31%.

Regarding `CN1CC(=O)N(c2cccc(F)c2)CC12CCN(Cc1ccncc1)C2` (stereo not drawn), the cytotoxicity at 10 µM was 5.69%.

As to `CCc1ccc(CN2CCC3(CC2)C(=O)N(C)CCN3CC2CC2)cc1`, the cytotoxicity at 10 µM was 5.68%.

For the compound `Cc1ccc(CN2Cc3c(C(=O)N4CCOCC4)nn(C)c3C2)s1`, the cytotoxicity at 10 µM is 6.15%.

As for `Cn1cc(CN2CCCC23CCN(C(=O)c2ccccn2)CC3)cn1`, the cytotoxicity at 10 µM was -1.94%.

Take `O=C(NCc1ccccn1)[C@]12COC[C@H]1CN(Cc1cccnc1)C2`: the cytotoxicity at 10 µM turned out to be 5.64%.

Regarding `O=C(c1cccs1)N1C[C@@H]2OCCN(CC3CCCO3)[C@@H]2C1` (stereo partly drawn), the cytotoxicity at 10 µM was -2.24%.

Turning to `COCCN1CCc2cc(C(=O)O)c(NCC3CC3)nc2CC1`, the cytotoxicity at 10 µM worked out at 4.21%.

In the case of `CNC(=O)[C@@]12CCCN(c3ncccn3)[C@@H]1CN(C)C2`, the cytotoxicity at 10 µM worked out at 12.8%.

As to `c1ccc(CO[C@H]2CO[C@@]3(CCCN(Cc4cccnc4)C3)C2)nc1`, the cytotoxicity at 10 µM is -6.37%.
